How the values were obtained:
Plasmodium falciparum [1] = assay: In vitro antimalarial activity against Plasmodium falciparum HB; format: functional, organism-based
Outline: (§1)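 Parasites kept in continuous culture in human erythrocytes in RPMI 1640 with 25 mM HEPES, 32 mM NaHCO3 and 10% human serum, gassed 3% O2/4% CO2/93% N2. 48-h assay at 2% parasitemia, 0.5% haematocrit, drugs from DMSO stocks diluted in medium, triplicate. [3H]-hypoxanthine added at 24 h, further 24 h at 37 °C, scintillation counting. IC50 by probit interpolation of log dose–response.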

Plasmodium falciparum [2] = assay: In vitro antimalarial activity against chloroquine-resistant Plasmodium falciparum K1; format: functional, organism-based; outline: as §1
Plasmodium yoelii = assay: […] against Plasmodium yoelii NS in peter 4-day assay; format: functional; conditions: 96 h, in the assay text read “In vivo” for “In vitro”
Outline: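 Male CD-1 mice (n = 5 per dose group) infected ip with 10^6 parasitized erythrocytes in PBS. Oral gavage dosing at time 0 (2 h post-inoculation) and on days 1, 2 and 3, at 25, 10, 3, 1, 0.3 and 0.1 mg/kg. On day 4, Giemsa-stained tail-blood films were read microscopically for parasite density, and ED50 was derived.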

Compound | IC50 (Plasmodium falciparum [1]) [nM] | IC50 (Plasmodium falciparum [2]) [nM] | ED50 (Plasmodium yoelii) [mg/kg]
CC(C)NCc1ccc(Nc2ccnc3cc(Cl)ccc23)cc1O | 20.2 | 26.2 | –
Oc1cc(Nc2ccnc3cc(Cl)ccc23)ccc1CN1CCCCC1 | 9.07 | 20.3 | –
CCN(CC)Cc1ccc(Nc2ccnc3cc(Cl)ccc23)cc1O | 9.02 | – | –
CN(C)Cc1ccc(Nc2ccnc3cc(Cl)ccc23)cc1O | 14.8 | 18.6 | –
Oc1cc(Nc2ccnc3cc(Cl)ccc23)ccc1CN1CCOCC1 | 97.2 | 112 | –
CCCCN(CCCC)Cc1ccc(Nc2ccnc3cc(Cl)ccc23)cc1O | 51.9 | 37.2 | –
CCN(CC)Cc1cc(Nc2ccnc3cc(Cl)ccc23)ccc1O.Cl | – | 15.1 | 7.65
Oc1cc(Nc2ccnc3cc(Cl)ccc23)ccc1CN1CCCC1 | 28.4 | 21.8 | –
CCCN(CCC)Cc1ccc(Nc2ccnc3cc(Cl)ccc23)cc1O | 19.8 | 30.6 | –
CCNCc1ccc(Nc2ccnc3cc(Cl)ccc23)cc1O [DESETHYL ISOQUINE] | 16.2 | 32.4 | –
CC(C)(C)NCc1ccc(Nc2ccnc3cc(Cl)ccc23)cc1O [GSK-369796] | 30 | 32.8 | –
CCN(CC)Cc1ccc(Nc2ccnc3cc(Cl)ccc23)cc1O [ISOQUINE] | – | – | 2.65

From ChEMBL document CHEMBL1144904, “Isoquine and related amodiaquine analogues: a new generation of improved 4-aminoquinoline antimalarials” (J Med Chem, 2003)
